Values after ≈ are worked out from the molar mass of the structure shown. Values joined by “and” are separate entries in the source; they are usually repeats but may differ in a detail not shown here. Identical values can stand only once.
What was measured:
Rattus norvegicus [1] = species: Rattus norvegicus; test: Percentage converted to BMS-191011 after 30 min incubation in rat plasma at 37 degree C; assay type: ADME, organism-based; details: 0.5 h
Summary of the method: (§1)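 Prodrug was incubated in rat plasma for 30 min at 37 °C. The percentage converted to the parent BMS-191011 was then determined.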

[2] = Solubility in water at 7.2 pH; assay type: physicochemical; details: pH 7.2, read-out: S
Summary of the method: (§2)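 Aqueous solubility (mg/mL), measured with the pH of the resulting solution recorded.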

[3] = Solubility in water at 5.5 pH; assay type: physicochemical; details: pH 5.5, read-out: S; summary of the method: as §2
[4] = Area under curve was determined; assay type: ADME, organism-based; details: rat, in vivo
Summary of the method: (§3)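 Male SD rats (N=3) given prodrug by IV infusion at 1.7 mg/kg (equivalent to 1 mg/kg parent), vehicle PEG-400/water 1:1. Blood samples were mixed at once with an equal volume of water, quenched with four volumes of acetonitrile and stored at -20 °C. Prodrug and parent were measured by two separate LC/MS/MS assays. Mean ±SD.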

Rattus norvegicus [5] = test: Percent reduction of neocortical infract volume in 28 rats after IV administration (2h post MCA) at a dose of […]; assay type: functional
Summary of the method: (§4)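 Rat MCA occlusion model. Neocortical infarct volume was compared with vehicle controls (2% DMSO/98% propylene glycol) in the same study. Statistics by ANOVA with Dunnett's t-test, p<0.05; 28–29 animals per group.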

[6] = Plasma clearance was determined; assay type: ADME, organism-based; details: rat; summary of the method: as §3
Rattus norvegicus [7] = test: Percent reduction of neocortical infract volume in 29 rats after IV administration (2h post MCA)at a dose of […]; assay type: functional; summary of the method: as §4
[8] = t1/2 (apparent elimination)of the compound was determined; assay type: ADME, organism-based; details: rat, in vivo; summary of the method: as §3
[9] = […] expressed as percentage of compound remains at 24 hr in PEG400/Water, 1:1; assay type: ADME, organism-based; details: read-out: Prodrug remains
Summary of the method: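 Chemical stability in PEG400/water (1:1) solution, given as the percentage of prodrug remaining after 24 h.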

[10] = Volume distribution was determined; assay type: ADME, organism-based; details: rat, in vivo; read-out: Vdss; summary of the method: as §3
Rattus norvegicus [11] = test: Percent reduction of neocortical infract volume in 28 rats after IV administration (2h post MCA)at a dose of […]; assay type: functional; summary of the method: as §4
[12] = Solubility in deionized water; assay type: physicochemical; details: read-out: S
Summary of the method: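 Solubility of the prodrug (mg/mL) in deionized water.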

Rattus norvegicus [13] = species: Rattus norvegicus; test: […] expressed as percentage of compound remains at 24 hr in PEG400/Water, 1:1; Not stable; assay type: ADME, organism-based
[14] = Solubility in water at 7.5 pH; assay type: physicochemical; details: pH 7.5, read-out: S
[15] = Solubility in water at 2.4 pH; assay type: physicochemical; details: pH 2.4, read-out: S
Rattus norvegicus [16] = species: Rattus norvegicus; test: Percentage converted to BMS-191011 after 30 min incubation in rat plasma at 37 degree C; Converted to an unknown compound; assay type: ADME, organism-based; details: 0.5 h; summary of the method: as §1
[17] = Solubility in water at 4.2 pH; assay type: physicochemical; details: pH 4.2, read-out: S; summary of the method: as §2
[18] = Solubility in water at 7.0 pH; assay type: physicochemical; details: pH 7, read-out: S
[19] = Solubility in water at 8.4 pH; assay type: physicochemical; details: pH 8.4

O=c1oc(-c2ccc(C(F)(F)F)cc2)nn1Cc1cc(Cl)ccc1OP(=O)(O)O
Conversion (Rattus norvegicus [1]): 0% | solubility [2]: 14600 µg/mL (≈ 32.4 mM) | solubility [3]: 4900 µg/mL (≈ 10.9 mM)

CS(=O)(=O)[O-].C[N+](C)(C)CCCC(=O)OCOc1ccc(Cl)cc1Cn1nc(-c2ccc(C(F)(F)F)cc2)oc1=O
AUC [4]: 1260 ng·h/mL | Conversion (Rattus norvegicus [1]): > 80% | Reduction (Rattus norvegicus [5]): -13% | clearance [6]: 22.9 mL/min/kg | Reduction (Rattus norvegicus [7]): -16% | half-life [8]: 2.7 h | remaining at 24 h [9]: > 97% | Vd [10]: 2.6 L/kg | Reduction (Rattus norvegicus [11]): -14% and -12% and -17% | solubility [12]: > 25000 µg/mL

CS(=O)(=O)[O-].C[N+](C)(C)CCOC(=O)Oc1ccc(Cl)cc1Cn1nc(-c2ccc(C(F)(F)F)cc2)oc1=O
Conversion (Rattus norvegicus [1]): 100% | remaining at 24 h [9]: 72%

O=C(OCOP(=O)(O)O)Oc1ccc(Cl)cc1Cn1nc(-c2ccc(C(F)(F)F)cc2)oc1=O
Prodrug remains (Rattus norvegicus [13]): Not stable | solubility [14]: 4 µg/mL (≈ 0.00762 mM) | solubility [15]: 55 µg/mL (≈ 0.105 mM)

CS(=O)(=O)[O-].C[N+](C)(C)CCCC(=O)Oc1ccc(Cl)cc1Cn1nc(-c2ccc(C(F)(F)F)cc2)oc1=O
Conversion (Rattus norvegicus [1]): 95% | remaining at 24 h [9]: > 90% | solubility [12]: > 4000 µg/mL

CS(=O)(=O)[O-].C[N+](C)(C)CC(=O)c1ccc(Cl)cc1Cn1nc(-c2ccc(C(F)(F)F)cc2)oc1=O
remaining at 24 h [9]: > 90%

O=c1oc(-c2ccc(C(F)(F)F)cc2)nn1Cc1cc(Cl)ccc1O
AUC [4]: 52.4 ng·h/mL | half-life [8]: 1.2 h

CS(=O)(=O)[O-].C[N+](C)(C)CCC(=O)Oc1ccc(Cl)cc1Cn1nc(-c2ccc(C(F)(F)F)cc2)oc1=O
Conversion (Rattus norvegicus [1]): 100% | remaining at 24 h [9]: > 90% | solubility [12]: > 4000 µg/mL

CS(=O)(=O)[O-].C[N+](C)(C)CC(=O)OCOc1ccc(Cl)cc1Cn1nc(-c2ccc(C(F)(F)F)cc2)oc1=O
Conversion (Rattus norvegicus [16]): Converted to an unknown compound | solubility [17]: 4500 µg/mL

O=c1oc(-c2ccc(C(F)(F)F)cc2)nn1Cc1cc(Cl)ccc1OCOP(=O)(O)O
Prodrug remains (Rattus norvegicus [13]): Not stable | solubility [18]: 6100 µg/mL (≈ 12.7 mM) | solubility [19]: > 16000 µg/mL

Source: ChEMBL document CHEMBL1146609, “Synthesis of water-soluble prodrugs of BMS-191011: a maxi-K channel opener targeted for post-stroke neuroprotection” (Bioorg Med Chem Lett, 2003)
